Measured values from different studies.
Each line is one published result; the experiments were not run side by side.
rep main protease: Replicase polyprotein 1ab, main protease (rep, Severe acute respiratory syndrome coronavirus 2, UniProt P0DTD1)
ADRA1A: Alpha-1A adrenergic receptor (ADRA1A, Homo sapiens, UniProt P35348)
MAL12: Alpha-glucosidase MAL12 (MAL12, Saccharomyces cerevisiae S288c, UniProt P53341)

| Compound | target | assay | setting | endpoint | result |
| --- | --- | --- | --- | --- | --- |
| [2H]c1c([2H])c([C@]2([2H])CCCN2C(=O)C(C)(C)Oc2ccc3cn[nH]c3c2)c([2H])c([2H])c1C([2H])([2H])[2H] | Focal adhesion kinase 1 (PTK2, Homo sapiens, UniProt Q05397) | binding, competition with immobilised ligand | 1 µM | remaining binding | 75% |
| O=c1c(O)c(-c2ccc(O)cc2)oc2c(O)c(O)cc(O)c12 | rep main protease | enzyme activity, inhibitor |  | kinact | 0.000152 s⁻¹ |
| c1cncc([C@@H]2CCCN2)c1 | ADRA1A | ligand displacement | 50 µM | inhibition | -8.12% |
| CC(C)CC(=O)OC[C@H]1O[C@@](C#N)(c2ccc3c(N)ncnn23)[C@H](O)[C@@H]1O | Histamine H2 receptor (HRH2, Homo sapiens, UniProt P25021) | cell-free assay | 20 µM | inhibition | 3% |
| CN1CCC[C@H]1c1cccnc1 | ADRA1A | ligand displacement | 50 µM | inhibition | -6.17% |
| O=C(O)c1cc(O)c(O)c(O)c1 | rep main protease | enzyme activity, inhibitor |  | kinact | 0.00079 s⁻¹ |
| CN1C(=S)N(c2ccccc2)C(=O)/C1=C1/C(=O)N(C)c2ccc(Cl)cc21 | MAL12 | enzyme activity, inhibitor, absorbance | 25 µM | inhibition | 11.9% |
| O=C(O[C@@H]1Cc2c(O)cc(O)cc2O[C@@H]1c1ccc(O)c(O)c1)c1cc(O)c(O)c(O)c1 | rep main protease | enzyme activity, inhibitor |  | kinact/KI | 9.76 M⁻¹ s⁻¹ |
| CN1C(=O)/C(=N\Nc2ncc(-c3cc4ccccc4oc3=O)s2)c2cc(Cl)ccc21 | MAL12 | enzyme activity, inhibitor, absorbance | 25 µM | inhibition | 17.4% |
| COc1cc2c(cc1OC)-c1c(OC)c(OC)cc3c1[C@H](C2)N(C)CC3 (racemic) | ADRA1A | ligand displacement, radioligand | 10 µM | inhibition | 69% |
| COc1cc(O)c2c(=O)cc(-c3ccccc3)oc2c1 | rep main protease | enzyme activity, inhibitor | 10 µM | inhibition | 2.12% |
| CCc1ccc(N2C(=O)/C(=C3/C(=O)N(C)c4ccc(Cl)cc43)NC2=S)cc1 | MAL12 | enzyme activity, inhibitor, absorbance | 200 µM | inhibition | 62.1% |
| COc1ccc(-c2cc(=O)c3c(O)cc(OC)cc3o2)cc1 | rep main protease | enzyme activity, inhibitor | 100 µM | inhibition | 10.6% |
| CCOC(=O)Cc1c2c3c(cc(OC)c(OC)c3c3cc(OC)c(OC)cc13)CCN2C | ADRA1A | ligand displacement, radioligand | 10 µM | inhibition | 13% |
| COc1cc(O)c2c(=O)c(OC)c(-c3ccccc3)oc2c1 | rep main protease | enzyme activity, inhibitor | 10 µM | inhibition | 3.04% |
| COc1cc2c3c(c1OC)-c1c(cccc1OC)CC3N(C)CC2 (racemic) | ADRA1A | ligand displacement, radioligand | 10 µM | inhibition | 65% |
